ChEMBL document CHEMBL1139577, “Discovery of 3-OH-3-methylpipecolic hydroxamates: potent orally active inhibitors of aggrecanase and MMP-13” (Bioorg Med Chem Lett, 2005)

What was measured:
[1] = Inhibitory concentration against aggrecanase from porcine chondrocytes using [35S]-sulfate (5 mCi/ml) as radioligand and adding IL-1alpha (5 ng/ml) incubated for 10h; parameters: species or system Sus scrofa
Summary of the method: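 Cell-based assay in porcine chondrocytes. Glycosaminoglycan chains were labelled by including [³⁵S]sulfate (5 mCi/ml) in the culture medium, and unincorporated label was washed out before aggrecan degradation was assessed.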

Interstitial collagenase = molecular target: T1, Interstitial collagenase (Homo sapiens, UniProt P03956); assay: Inhibitory concentration against MMP-1
T1 sequence (P03956 whole entry): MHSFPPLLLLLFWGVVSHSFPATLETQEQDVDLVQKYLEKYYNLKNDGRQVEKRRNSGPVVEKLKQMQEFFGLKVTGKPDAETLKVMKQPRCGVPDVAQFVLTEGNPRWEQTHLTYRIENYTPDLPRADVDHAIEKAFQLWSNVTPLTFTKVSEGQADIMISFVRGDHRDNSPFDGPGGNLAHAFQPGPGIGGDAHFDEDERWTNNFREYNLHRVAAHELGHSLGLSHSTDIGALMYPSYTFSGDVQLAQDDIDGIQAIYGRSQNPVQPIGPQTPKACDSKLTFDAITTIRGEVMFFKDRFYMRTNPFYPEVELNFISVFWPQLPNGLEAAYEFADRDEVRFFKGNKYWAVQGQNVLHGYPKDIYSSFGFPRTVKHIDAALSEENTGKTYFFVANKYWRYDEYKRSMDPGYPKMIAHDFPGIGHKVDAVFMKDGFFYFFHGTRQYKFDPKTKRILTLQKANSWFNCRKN

[2] = Inhibitory concentration against MMP-13
[3] = Half life in rat; type: ADME; conditions: in vivo
Summary of the method: (§1)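 Male Sprague–Dawley rats with jugular vein catheters got an iv bolus of 5 mg/kg in glycerol formal. Jugular blood was drawn at 5, 15 and 30 min and at 1, 2, 4, 6, 8 and 24 h. Plasma was diluted with an equal volume of water, extracted with MTBE and assayed by LC–MS/MS. Parameters were derived by non-compartmental analysis.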

[4] = Half life in dog; type: ADME, Canis lupus familiaris; conditions: in vivo
[5] = Clearance in dog; type: ADME, organism-based, Canis lupus familiaris; conditions: plasma, read-out: Clp
[6] = Clearance in rat; type: ADME, organism-based; conditions: plasma, read-out: Clp; summary of the method: as §1
[7] = molecular target: T2, A disintegrin and metalloproteinase with thrombospondin motifs 4 (Homo sapiens) (UniProt O75173); assay: Inhibitory concentration at 500 nM against aggrecanase from porcine chondrocytes using [35S]-sulfate (5 mCi/ml) as radioligand and adding IL-1alpha (5 ng/ml) incubated for 10h; conditions: Sus scrofa, target entry is the homologue from another species
T2 sequence (whole entry): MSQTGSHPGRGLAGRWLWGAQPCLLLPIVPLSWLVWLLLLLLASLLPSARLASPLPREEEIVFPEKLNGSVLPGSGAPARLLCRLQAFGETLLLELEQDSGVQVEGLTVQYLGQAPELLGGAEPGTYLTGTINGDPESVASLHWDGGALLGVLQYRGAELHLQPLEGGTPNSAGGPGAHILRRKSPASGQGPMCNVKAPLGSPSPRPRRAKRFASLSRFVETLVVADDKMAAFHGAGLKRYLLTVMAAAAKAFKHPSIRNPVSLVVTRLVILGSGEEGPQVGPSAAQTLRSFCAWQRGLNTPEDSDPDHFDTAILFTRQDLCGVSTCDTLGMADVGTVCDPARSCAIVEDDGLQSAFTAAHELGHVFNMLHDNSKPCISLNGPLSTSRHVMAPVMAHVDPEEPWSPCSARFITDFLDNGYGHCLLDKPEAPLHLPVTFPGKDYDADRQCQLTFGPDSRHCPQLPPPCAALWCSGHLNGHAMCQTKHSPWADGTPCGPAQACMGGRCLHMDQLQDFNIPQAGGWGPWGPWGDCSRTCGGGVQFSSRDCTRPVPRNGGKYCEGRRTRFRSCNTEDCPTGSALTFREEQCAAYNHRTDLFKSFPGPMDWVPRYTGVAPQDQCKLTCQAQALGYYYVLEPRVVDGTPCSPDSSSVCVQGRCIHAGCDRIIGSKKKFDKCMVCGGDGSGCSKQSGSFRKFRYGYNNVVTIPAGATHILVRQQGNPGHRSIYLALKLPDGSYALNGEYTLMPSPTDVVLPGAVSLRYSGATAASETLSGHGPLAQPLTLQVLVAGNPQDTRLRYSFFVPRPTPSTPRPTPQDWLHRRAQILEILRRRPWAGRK

[8] = molecular target: Disintegrin and metalloproteinase domain-containing protein 17 (Rattus norvegicus, UniProt Q9Z1K9); assay: Inhibitory concentration against rat TACE
Chain of Disintegrin and metalloproteinase domain-containing protein 17 (Q9Z1K9 whole entry, the tested form may be a part): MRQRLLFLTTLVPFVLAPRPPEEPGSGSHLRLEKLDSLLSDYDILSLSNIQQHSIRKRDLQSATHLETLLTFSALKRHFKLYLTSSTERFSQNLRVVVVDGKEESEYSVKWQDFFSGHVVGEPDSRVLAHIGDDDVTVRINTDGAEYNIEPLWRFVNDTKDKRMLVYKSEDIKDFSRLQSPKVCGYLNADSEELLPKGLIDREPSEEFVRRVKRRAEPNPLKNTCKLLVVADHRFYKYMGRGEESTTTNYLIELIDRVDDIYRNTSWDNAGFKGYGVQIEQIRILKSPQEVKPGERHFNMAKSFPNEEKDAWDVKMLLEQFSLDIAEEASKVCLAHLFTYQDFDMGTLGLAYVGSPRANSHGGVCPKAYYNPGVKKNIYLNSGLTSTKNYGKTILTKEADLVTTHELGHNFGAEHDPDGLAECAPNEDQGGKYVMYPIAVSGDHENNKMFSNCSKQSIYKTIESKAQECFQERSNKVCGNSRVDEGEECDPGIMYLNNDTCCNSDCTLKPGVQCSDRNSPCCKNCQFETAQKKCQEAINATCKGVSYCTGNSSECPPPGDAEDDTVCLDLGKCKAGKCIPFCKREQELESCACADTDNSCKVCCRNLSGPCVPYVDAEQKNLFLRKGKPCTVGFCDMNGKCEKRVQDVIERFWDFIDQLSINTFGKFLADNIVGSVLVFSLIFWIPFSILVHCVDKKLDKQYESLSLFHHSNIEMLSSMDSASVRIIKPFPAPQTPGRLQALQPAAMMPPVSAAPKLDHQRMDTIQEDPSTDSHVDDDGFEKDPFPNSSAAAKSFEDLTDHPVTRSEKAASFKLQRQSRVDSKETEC

[9] = molecular target: 72 kDa type IV collagenase (Homo sapiens, UniProt P08253); assay: Inhibitory concentration against MMP-2
Chain of 72 kDa type IV collagenase (P08253 whole entry): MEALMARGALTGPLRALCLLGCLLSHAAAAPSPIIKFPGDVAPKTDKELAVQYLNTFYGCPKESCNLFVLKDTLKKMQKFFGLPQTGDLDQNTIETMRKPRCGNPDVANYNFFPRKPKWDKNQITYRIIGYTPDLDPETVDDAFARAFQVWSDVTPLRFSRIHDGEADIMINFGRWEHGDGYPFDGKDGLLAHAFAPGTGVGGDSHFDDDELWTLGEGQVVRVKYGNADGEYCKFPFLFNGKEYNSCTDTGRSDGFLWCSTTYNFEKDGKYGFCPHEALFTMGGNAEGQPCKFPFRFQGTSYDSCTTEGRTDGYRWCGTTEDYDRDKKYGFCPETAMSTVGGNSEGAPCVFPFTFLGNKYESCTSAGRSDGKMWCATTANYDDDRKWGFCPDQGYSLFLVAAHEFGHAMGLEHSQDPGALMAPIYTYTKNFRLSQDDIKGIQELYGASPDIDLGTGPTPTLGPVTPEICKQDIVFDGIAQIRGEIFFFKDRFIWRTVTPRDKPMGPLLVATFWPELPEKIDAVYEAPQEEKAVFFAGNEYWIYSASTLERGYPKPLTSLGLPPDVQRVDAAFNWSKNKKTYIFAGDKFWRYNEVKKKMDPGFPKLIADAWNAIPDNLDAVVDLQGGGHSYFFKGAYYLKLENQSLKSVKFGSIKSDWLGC

Stromelysin-1 = Stromelysin-1 (Homo sapiens, UniProt P08254); assay: Inhibitory concentration against MMP-3
Chain of Stromelysin-1 (P08254 whole entry): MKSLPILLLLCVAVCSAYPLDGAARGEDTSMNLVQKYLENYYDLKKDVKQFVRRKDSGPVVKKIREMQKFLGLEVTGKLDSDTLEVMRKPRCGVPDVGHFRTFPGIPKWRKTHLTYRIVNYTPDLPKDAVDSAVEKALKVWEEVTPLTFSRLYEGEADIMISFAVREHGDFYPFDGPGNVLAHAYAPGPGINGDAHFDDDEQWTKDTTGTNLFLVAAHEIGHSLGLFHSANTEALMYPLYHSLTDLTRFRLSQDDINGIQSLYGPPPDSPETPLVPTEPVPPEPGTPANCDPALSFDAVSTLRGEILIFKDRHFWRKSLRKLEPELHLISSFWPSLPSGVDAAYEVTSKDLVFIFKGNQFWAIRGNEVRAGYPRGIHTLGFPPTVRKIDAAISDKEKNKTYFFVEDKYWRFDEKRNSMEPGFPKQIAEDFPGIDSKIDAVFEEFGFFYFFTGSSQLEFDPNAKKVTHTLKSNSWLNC

Neutrophil collagenase = Neutrophil collagenase (Homo sapiens, UniProt P22894); assay: Inhibitory concentration against MMP-8
Chain of Neutrophil collagenase (P22894 whole entry): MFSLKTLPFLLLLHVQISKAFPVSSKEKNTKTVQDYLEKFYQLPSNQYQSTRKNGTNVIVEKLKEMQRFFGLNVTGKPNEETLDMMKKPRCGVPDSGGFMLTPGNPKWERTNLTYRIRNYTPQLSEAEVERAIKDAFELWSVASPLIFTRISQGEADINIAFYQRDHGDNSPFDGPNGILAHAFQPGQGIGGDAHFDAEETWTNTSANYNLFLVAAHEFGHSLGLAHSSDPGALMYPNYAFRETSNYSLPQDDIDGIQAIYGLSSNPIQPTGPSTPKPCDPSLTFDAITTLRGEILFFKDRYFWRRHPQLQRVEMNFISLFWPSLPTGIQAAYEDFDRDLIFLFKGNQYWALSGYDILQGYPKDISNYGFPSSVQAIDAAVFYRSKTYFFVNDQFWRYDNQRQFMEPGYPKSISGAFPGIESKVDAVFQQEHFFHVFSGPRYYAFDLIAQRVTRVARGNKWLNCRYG

[10] = molecular target: Matrix metalloproteinase-9 (Homo sapiens, UniProt P14780); assay: Inhibitory concentration against MMP-9
Chain of Matrix metalloproteinase-9 (P14780 whole entry): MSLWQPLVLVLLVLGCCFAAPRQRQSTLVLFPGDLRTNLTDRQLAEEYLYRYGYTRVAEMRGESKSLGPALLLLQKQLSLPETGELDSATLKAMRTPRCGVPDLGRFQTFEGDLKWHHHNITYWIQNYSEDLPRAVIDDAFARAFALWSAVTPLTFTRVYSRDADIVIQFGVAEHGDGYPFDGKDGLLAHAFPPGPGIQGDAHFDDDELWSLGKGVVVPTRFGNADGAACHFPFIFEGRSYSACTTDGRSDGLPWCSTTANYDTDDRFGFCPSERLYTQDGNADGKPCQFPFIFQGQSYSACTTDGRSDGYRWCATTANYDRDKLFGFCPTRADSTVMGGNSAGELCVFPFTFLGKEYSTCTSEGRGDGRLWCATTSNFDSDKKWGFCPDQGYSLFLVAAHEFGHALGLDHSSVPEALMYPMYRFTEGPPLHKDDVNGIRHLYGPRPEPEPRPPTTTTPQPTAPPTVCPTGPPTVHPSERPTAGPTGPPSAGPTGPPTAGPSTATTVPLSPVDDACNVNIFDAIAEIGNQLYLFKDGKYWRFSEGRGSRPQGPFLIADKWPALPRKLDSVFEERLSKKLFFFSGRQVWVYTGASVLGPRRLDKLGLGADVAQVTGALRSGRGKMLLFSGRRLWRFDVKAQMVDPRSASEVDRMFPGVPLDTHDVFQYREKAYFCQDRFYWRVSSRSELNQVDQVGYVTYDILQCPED

[11] = molecular target: Matrix metalloproteinase-14 (Homo sapiens, UniProt P50281); assay: Inhibitory concentration against MMP-14
Cricetinae gen. sp. [12] = assay: Potent inhibition of IL-1 induced aggrecan degradation in hamster; type: functional, Cricetulus griseus
Bos taurus [13] = organism: Bos taurus; assay: Inhibition of IL-1 induced collagen degradation in bovine nasal cartilage explants; type: functional
Cricetinae gen. sp. [14] = assay: Potent inhibition of MMP-13 induced collagen degradation in hamster knee joints; type: functional, Cricetulus griseus; conditions: Knee joint
Cell line = assay: Inhibition of IL-1 induced aggrecan degradation in human osteoarthritic cartilage; type: functional, cell-based; conditions: Cartilage tissue
Summary of the method: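 Articular cartilage came from total knee replacement and was cut into 1 × 2 mm pieces. These were cultured in DMEM with 0.5% fetal bovine serum and stimulated with IL-1α (50 ng/ml) plus oncostatin M (50 ng/ml). After 48 h, released GAG in the medium was measured by DMMB; n = 2.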

Bos taurus [15] = organism: Bos taurus; assay: Inhibition of IL-1 induced aggrecan degradation in bovine nasal cartilage explants; type: functional
Summary of the method: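 Bovine nasal cartilage plugs (4 mm diameter and length) were cultured in serum-free DMEM with IL-1α plus inhibitor. After 48 h, samples were analysed for GAG content by the DMMB assay.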

Structure (SMILES)	IC50 [1]	IC50 (Interstitial collagenase)	IC50 [2]	IC50 [8]	further results
C[C@@]1(O)CCCN(S(=O)(=O)c2ccc(OCc3ccc(Cl)cc3F)cc2)[C@H]1C(=O)NO	0.0079 µM	0.12 µM	0.00087 µM		
C[C@@]1(O)CCCN(S(=O)(=O)c2ccc(OCc3cccc4cccnc34)cc2)[C@H]1C(=O)NO	0.019 µM	0.12 µM	0.0041 µM		
C[C@@]1(O)CCCN(S(=O)(=O)c2ccc(OCc3ccnc(Cl)c3)cc2)[C@H]1C(=O)NO	0.015 µM	0.52 µM	0.00043 µM		
CC1(C)C[C@@H](O)CN(S(=O)(=O)c2ccc(OCc3ccc(Cl)cc3Cl)cc2)[C@H]1C(=O)NO					half-life [3]: 2 h; half-life [4]: 2 h; clearance [5]: 25 mL/min/kg; clearance [6]: 44 mL/min/kg
C[C@@]1(O)CCCN(S(=O)(=O)c2ccc(OCc3cccc4ccncc34)cc2)[C@H]1C(=O)NO	0.017 µM	7.8 µM	0.018 µM		
C[C@@]1(O)CCCN(S(=O)(=O)c2ccc(OCc3ccccc3F)cc2)[C@H]1C(=O)NO	0.014 µM	0.18 µM	0.00049 µM		
C[C@@]1(O)CCCN(S(=O)(=O)c2ccc(OCc3cccc(Cl)c3)cc2)[C@H]1C(=O)NO	0.078 µM	0.86 µM	0.0025 µM		
C[C@@]1(O)CCCN(S(=O)(=O)c2ccc(OCc3cnccn3)cc2)[C@H]1C(=O)NO		1.6 µM	0.0074 µM		inhibition [7]: 8%
C[C@@]1(O)CCCN(S(=O)(=O)c2ccc(OCc3ccncc3)cc2)[C@H]1C(=O)NO		0.19 µM	0.002 µM		inhibition [7]: 8.1%
Cc1c(F)cccc1COc1ccc(S(=O)(=O)N2CCC[C@@](C)(O)[C@@H]2C(=O)NO)cc1	0.011 µM	1.3 µM	0.0032 µM	0.01 µM	
Cc1ccc(F)cc1COc1ccc(S(=O)(=O)N2CCC[C@@](C)(O)[C@@H]2C(=O)NO)cc1	0.015 µM		0.0025 µM		
C[C@@]1(O)CCCN(S(=O)(=O)c2ccc(OCc3ccc(F)cc3)cc2)[C@H]1C(=O)NO (stereo in doubt; 11)	0.12 µM	0.42 µM	0.0037 µM	0.014 µM	
Cc1ncccc1COc1ccc(S(=O)(=O)N2CCC[C@@](C)(O)[C@@H]2C(=O)NO)cc1	0.051 µM	1.6 µM	0.0015 µM		
C[C@@]1(O)CCCN(S(=O)(=O)c2ccc(OCc3ccc(F)cc3Cl)cc2)[C@H]1C(=O)NO	0.0015 µM	0.31 µM	0.0009 µM		half-life [3]: 2 h; IC50 [9]: 0.004 µM; IC50 (Stromelysin-1): 0.005 µM; IC50 (Neutrophil collagenase): 0.001 µM; IC50 [10]: 0.011 µM; IC50 [11]: 0.083 µM; ED50 (Cricetinae gen. sp. [12]): 4.6 mg/kg; IC50 (Bos taurus [13]): 0.1 µM; ED50 (Cricetinae gen. sp. [14]): 13 mg/kg; IC50 (Cell line): 0.006 µM; IC50 (Bos taurus [15]): 0.0103 µM; half-life [4]: 4.6 h; clearance [5]: 11 mL/min/kg; clearance [6]: 13 mL/min/kg
COc1ccccc1COc1ccc(S(=O)(=O)N2CCC[C@@](C)(O)[C@@H]2C(=O)NO)cc1		2.6 µM	0.018 µM		inhibition [7]: 73%
Cc1ccccc1COc1ccc(S(=O)(=O)N2CCC[C@@](C)(O)[C@@H]2C(=O)NO)cc1	0.0069 µM	0.31 µM	0.00065 µM		
CCCC[C@]1(O)CCCN(S(=O)(=O)c2ccc(OCc3ccc(F)cc3)cc2)[C@H]1C(=O)NO	2 µM	2.9 µM	0.0049 µM	0.023 µM	
C[C@@]1(O)CCCN(S(=O)(=O)c2ccc(OCc3cccc(F)c3)cc2)[C@H]1C(=O)NO	0.085 µM	0.34 µM	0.0015 µM		
C[C@@]1(O)CCCN(S(=O)(=O)c2ccc(OCc3ccccc3Cl)cc2)[C@H]1C(=O)NO	0.0037 µM		0.001 µM		
Cc1cc(F)ccc1COc1ccc(S(=O)(=O)N2CCC[C@@](C)(O)[C@@H]2C(=O)NO)cc1	0.0047 µM		0.0029 µM	0.015 µM	
CC[C@@]1(O)CCCN(S(=O)(=O)c2ccc(OCc3ccc(F)cc3)cc2)[C@H]1C(=O)NO	0.5 µM	0.5 µM	0.0016 µM	0.018 µM	
C[C@]1(O)CCCN(S(=O)(=O)c2ccc(OCc3ccc(F)cc3)cc2)[C@H]1C(=O)NO	> 1 µM	1.1 µM	0.0065 µM	0.011 µM	
C[C@@]1(O)CCCN(S(=O)(=O)c2ccc(OCc3ccc(F)cc3)cc2)[C@H]1C(=O)NO (stereo in doubt; 17)		0.42 µM		0.014 µM	
CC[C@]1(O)CCCN(S(=O)(=O)c2ccc(OCc3ccc(F)cc3)cc2)[C@H]1C(=O)NO	0.49 µM	1.1 µM	0.0036 µM	0.0017 µM	
C[C@@]1(O)CCCN(S(=O)(=O)c2ccc(OCc3ccccc3C#N)cc2)[C@H]1C(=O)NO		2.7 µM	0.0097 µM		inhibition [7]: 55%
